According to BindingDB's records for doi:10.1016/j.bmcl.2005.03.058 (Wyeth Research, 2005):

Tests used:
[1] = target: T1, UDP-N-acetylenolpyruvoylglucosamine reductase (Escherichia coli (strain K12), UniProt P08373); experiment: Inhibitory concentration against MurB enzyme in Escherichia coli
T1 sequence (P08373 whole entry): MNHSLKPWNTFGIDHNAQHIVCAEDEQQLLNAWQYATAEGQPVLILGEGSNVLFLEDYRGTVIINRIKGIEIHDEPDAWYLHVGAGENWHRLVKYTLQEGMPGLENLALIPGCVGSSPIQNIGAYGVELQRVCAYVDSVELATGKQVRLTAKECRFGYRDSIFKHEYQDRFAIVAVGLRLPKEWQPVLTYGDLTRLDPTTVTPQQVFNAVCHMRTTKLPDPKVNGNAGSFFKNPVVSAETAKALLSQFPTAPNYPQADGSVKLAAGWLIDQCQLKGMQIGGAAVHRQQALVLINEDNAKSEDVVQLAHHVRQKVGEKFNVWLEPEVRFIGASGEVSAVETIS
Method in brief: (§1)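 Enzyme (20 nM) preincubated 20 min with inhibitor, then substrates added to final 50 µM EP-UNAG and 100 µM NADPH. Activity followed spectrophotometrically. At least six inhibitor concentrations between 1.5 and 50 µM per compound. IC50 from sigmoid Hill curve fit (0–100).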

[2] = target: UDP-N-acetylglucosamine 1-carboxyvinyltransferase (Escherichia coli (strain K12), UniProt P0A749); experiment: Inhibitory concentration against MurA enzyme in Escherichia coli
Sequence of UDP-N-acetylglucosamine 1-carboxyvinyltransferase (P0A749 whole entry): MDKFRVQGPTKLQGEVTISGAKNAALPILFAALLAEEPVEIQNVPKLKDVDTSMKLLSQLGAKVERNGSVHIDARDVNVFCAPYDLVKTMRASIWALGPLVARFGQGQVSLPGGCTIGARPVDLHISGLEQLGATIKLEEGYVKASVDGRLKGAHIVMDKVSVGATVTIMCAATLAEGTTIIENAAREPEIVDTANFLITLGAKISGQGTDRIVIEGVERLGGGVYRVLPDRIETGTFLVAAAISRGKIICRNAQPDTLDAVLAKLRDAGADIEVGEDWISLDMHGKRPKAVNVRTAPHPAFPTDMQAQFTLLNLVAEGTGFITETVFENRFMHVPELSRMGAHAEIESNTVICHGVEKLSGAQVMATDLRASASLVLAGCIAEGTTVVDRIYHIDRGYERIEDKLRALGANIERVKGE
Method in brief: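 Enzyme preincubated with inhibitor 10 min at 37 °C before substrates were added. Reaction ran 30 min at 37 °C and was stopped with malachite green reagent (0.03% malachite green, 1.4% ammonium molybdate, 1.3 N HCl) for phosphate read-out.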

[3] = target: T2, UDP-N-acetylenolpyruvoylglucosamine reductase (Staphylococcus aureus, UniProt P61431); experiment: Inhibitory concentration against MurB enzyme in Staphylococcus aureus; method in brief: as §1
T2 sequence (P61431 whole entry): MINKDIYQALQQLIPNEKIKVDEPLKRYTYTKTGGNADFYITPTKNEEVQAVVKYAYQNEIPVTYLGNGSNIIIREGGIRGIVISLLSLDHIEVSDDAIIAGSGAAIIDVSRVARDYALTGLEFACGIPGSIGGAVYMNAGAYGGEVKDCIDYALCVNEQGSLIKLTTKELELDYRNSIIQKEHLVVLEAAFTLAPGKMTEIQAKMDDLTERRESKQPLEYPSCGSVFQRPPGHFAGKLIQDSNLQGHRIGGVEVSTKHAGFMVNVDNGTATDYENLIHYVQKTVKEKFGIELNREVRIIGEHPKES

Row | SMILES | IC50 [1] [µM] | IC50 [2] [µM] | IC50 [3] [µM]
1 | O=c1c(Cc2ccccc2)c(O)n(-c2ccc(Cl)cc2)n1-c1ccc(Cl)cc1 [4-Benzyl-1,2-bis-(4-chloro-phenyl)-pyrazolidine-3,5-dione] | > 50 | > 50 | 
2 | CCC(CC)Cc1c(O)n(-c2ccc(Cl)cc2)n(-c2ccc(Cl)cc2)c1=O [1,2-Bis-(4-chloro-phenyl)-4-(2-ethyl-butyl)-pyrazolidine-3,5-dione] | 50 | > 50 | 
3 | CCN(CC)CCc1c(O)n(-c2ccc(Cl)cc2)n(-c2ccc(Cl)cc2)c1=O [1,2-Bis-(4-chloro-phenyl)-4-(2-diethylamino-ethyl)-pyrazolidine-3,5-dione] | > 50 | > 50 | 
4 | CCN(CCc1c(O)n(-c2ccc(Cl)cc2)n(-c2ccc(Cl)cc2)c1=O)Cc1ccccc1 [4-[2-(Benzyl-ethyl-amino)-ethyl]-1,2-bis-(4-chloro-phenyl)-pyrazolidine-3,5-dione] | > 50 | > 50 | > 50
5 | COc1cccc(Cc2c(O)n(-c3ccc(Cl)cc3)n(-c3ccc(Cl)cc3)c2=O)c1 [1,2-Bis-(4-chloro-phenyl)-4-(3-methoxy-benzyl)-pyrazolidine-3,5-dione] | 50 | > 50 | 
6 | O=c1c(Cc2ccccc2Cl)c(O)n(-c2ccc(Cl)cc2)n1-c1ccc(Cl)cc1 [4-(2-Chloro-benzyl)-1,2-bis-(4-chloro-phenyl)-pyrazolidine-3,5-dione] | > 50 | > 50 | > 50
